Paper PMC3343186 (Nature, 2012)
Each block holds one molecule with its values, some of them ahead of it.

Legend:
[1] = system: ob/ob mice; experiment: ob/ob mice, 12-day dosing; type: in vivo; conditions: 100 mg/kg i.p. b.i.d., 12-days
Procedure, shortened: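 Leptin-deficient ob/ob mice were dosed 100 mg/kg i.p. twice daily for 12 days. Body weight and body fat content were tracked; glucose and insulin tolerance were also assessed. Mean ± s.e.m., n=6-10.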

[2] = system: metabolic genes in DIO mice tissues; experiment: Metabolic gene expression in liver, WAT and skeletal muscle of DIO mice; type: in vivo; conditions: 100mg/kg i.p. b.i.d., 30 days
Procedure, shortened: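 Diet-induced obese C57BL6 mice, 20 weeks old, had 14 weeks on high-fat diet (20% carbohydrate, 60% fat) and continued on it under twice-daily i.p. dosing. Liver, WAT and skeletal muscle mRNA was quantified by QPCR, normalised to Cyclophilin b. n=6-10.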

[3] = system: lean C57Bl6 mice; experiment: Fasting plasma TG and Chol in lean C57Bl6 mice; type: in vivo; conditions: 100 mg/kg i.p. b.i.d., 10 days
Procedure, shortened: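 Lean C57Bl6 mice were given 100 mg/kg i.p. twice daily at CT0 and CT12 for 10 days, then fasting plasma triglycerides and total cholesterol were measured. Mean ± s.e.m., n=6-10.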

[4] = system: C57Bl6 mice; experiment: Circadian locomotor activity under L:D; type: in vivo; conditions: L:D 12h:12h, single injection
Procedure, shortened: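 Wheel-running actograms were recorded in C57Bl6 mice kept on 12:12 L:D after single i.p. injections of vehicle or test compound. The protocol was otherwise as in the constant-darkness wheel experiment. n=6-10.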

[5] = system: C57Bl6 mice; experiment: Circadian wheel running activity under constant darkness; type: in vivo; conditions: single dose 100 mg/kg i.p. at CT6
Procedure, shortened: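 C57Bl6 mice in wheel cages were kept 7 days on 12h:12h L:D, then moved to constant darkness. After 12 days in D:D, mice received a single i.p. injection of vehicle or test compound at CT6.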

[6] = system: diet-induced obese C57BL6 mice; experiment: Diet-induced obese mice, 30-day treatment; type: in vivo; conditions: DIO C57Bl6 mice, 100mg/kg i.p. b.i.d., 30 days
[7] = system: SCN explants (Per2:luc); experiment: Bioluminescence of SCN explants from Per2:luc reporter mouse; type: cell-based; conditions: 5 μM
[8] = system: Balb/c or C57Bl6 mice; experiment: Body weight and fat mass in lean mice on chronic dosing; type: in vivo
Procedure, shortened: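 Balb/c mice given 100 mg/kg i.p. twice daily at CT0 and CT12 for 12 days; body weight and fat mass followed over treatment. Mean ± s.e.m., n=6-10 mice.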

[9] = system: clock and metabolic genes in the liver; experiment: Circadian gene expression in liver after single dose; type: in vivo, mice
Procedure, shortened: (§1)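 Male C57BL6 mice, 8-10 weeks, housed on 12h:12h L:D or in constant darkness, received a single 100 mg/kg i.p. dose at CT0. Groups (n=6) were sacrificed at CT0, CT6, CT12 and CT18; tissue mRNA measured by real-time QPCR. Data double plotted; mean ± s.e.m.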

[10] = system: metabolic genes in white adipose tissue (WAT); experiment: Circadian gene expression in white adipose tissue after single dose; type: in vivo, mice
Procedure, shortened: as §1

[11] = system: REV-ERB responsive genes in the liver; experiment: Expression of REV-ERB responsive genes in liver after 6-day dosing; type: in vivo, mice; conditions: various doses i.p., b.i.d., 6-days
[12] = system: core clock genes in the hypothalamus; experiment: Core clock gene expression in hypothalamus; type: in vivo, mice
[13] = system: C57Bl6 mice; experiment: Comprehensive laboratory animal monitoring system; type: in vivo
Procedure, shortened: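 C57Bl6 mice in CLAMS cages were dosed 100 mg/kg i.p. twice daily at CT0 and CT12 for 10 days. Oxygen consumption (VO2) and RER were recorded across diurnal and nocturnal phases. Fat mass was measured by DEXA after the run. Mean ± s.e.m., n=6-10.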

[14] = system: metabolic genes in skeletal muscle; experiment: Circadian gene expression in skeletal muscle after single dose; type: in vivo, mice; conditions: single dose 100 mg/kg i.p. at CT0
Procedure, shortened: as §1

[15] = molecular target: T1, REV-ERBα (Homo sapiens, UniProt P20393); type: cell-based; conditions: HEK293 cells, comparison with SR9011 and SR9009
T1 sequence (P20393 284-614 limits assumed): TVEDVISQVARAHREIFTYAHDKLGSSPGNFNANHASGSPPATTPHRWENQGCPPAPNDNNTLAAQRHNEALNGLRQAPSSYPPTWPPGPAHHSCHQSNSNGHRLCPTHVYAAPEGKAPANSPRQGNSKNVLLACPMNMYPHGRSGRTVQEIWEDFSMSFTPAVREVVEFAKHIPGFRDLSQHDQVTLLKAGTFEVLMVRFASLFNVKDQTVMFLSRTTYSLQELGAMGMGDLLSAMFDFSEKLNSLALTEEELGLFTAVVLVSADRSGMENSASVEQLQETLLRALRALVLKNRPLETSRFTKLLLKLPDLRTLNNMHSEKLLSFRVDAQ

[16] = cited from earlier work
[17] = single dose 100 mg/kg i.p. at CT0
[18] = D:D, 100 mg/kg i.p. single dose at CT0
[19] = C57Bl6 mice, 100mg/kg i.p. b.i.d., 10 days

expression of genes encoding enzymes involved in TG synthesis in WAT [2]: decrease in expression
SMILES: CCOC(=O)N1CCC(CN(Cc2ccc(Cl)cc2)Cc2ccc([N+](=O)[O-])s2)C1 (centres unmarked) [SR9009]
glucose or insulin tolerance [1]: no significant alterations
weight gain [1]: suppressed the degree of weight gain
Cpt1b expression in skeletal muscle [2]: induced the expression
Fasn expression in liver [2]: significant decrease
Hk1 expression in skeletal muscle [2]: induced the expression
Hmgcr expression in liver [2]: significant decrease
Pkm2 expression in skeletal muscle [2]: induced the expression
Ppargc1b expression in skeletal muscle [2]: induced the expression
Scd1 expression in liver [2]: significant decrease
Srebf2 expression in liver [2]: significant decrease
Ucp3 expression in skeletal muscle [2]: induced the expression
plasma total cholesterol [3]: reduce the levels
plasma triglycerides [3]: reduce the levels
delay in the onset of locomotor activity [4]: 1 to 3 h
locomotor activity during the subject dark phase [5]: loss of the subsequent active period
decrease in plasma insulin levels (trend) [6]: 35%
decrease in plasma leptin [6]: 80%
decrease in plasma total cholesterol (Chol) ([6]; fasting): 47%
decrease in plasma triglycerides (TGs) ([6]; fasting): 12%
reduction of plasma glucose ([6]; fasting): 19%
reduction of plasma non-esterified fatty acids (NEFA) ([6]; fasting): 23%
decrease in proinflammatory cytokine IL-6 ([6]; plasma): 72%

Cyp7a1 expression in liver [9, 17]: decreased
Cyp7a1 expression in liver [11]: dose-dependently suppressed
SMILES: CCCCCNC(=O)N1CCC(CN(Cc2ccc(Cl)cc2)Cc2ccc([N+](=O)[O-])s2)C1 (centres unmarked) [SR9011]
amplitude of the oscillations in SCN explants [7]: suppressed the amplitude
circadian oscillations in SCN explants [7]: reversible inhibition of circadian oscillations
period of the oscillations in SCN explants [7]: no effect on the period
body weight and fat mass ([8]; 100mg/kg, i.p., b.i.d., 12 days): weight loss due to decreased fat mass
food intake ([8]; chronic administration, data not shown): not affected
Nampt gene expression in the liver ([9]; single dose): suppressed the circadian rhythm
Nocturnin (Ccrn4l) expression in hepatic tissue ([9]; single dose): suppression
Bmal1 expression in liver [9, 17]: unaffected
Fasn expression in liver [9, 17]: phase shifted
Npas2 expression in liver [9, 17]: unaffected
Per2 expression pattern in liver [9, 17]: altered
Ppargc1a circadian expression in liver [9, 17]: suppressed
Ppargc1b circadian expression in liver [9, 17]: suppressed
Scd1 expression in liver [9, 17]: suppressed
Srebf1 expression in liver [9, 17]: suppressed
Srebf2 expression in liver [9, 17]: decreased
Hmgcr expression in liver ([9]; single dose 100 mg/kg i.p. at CT0, acute model): unaffected
Nocturnin (Ccrn4l) expression in adipose tissue ([10]; single dose): suppression
Dgat1 expression in WAT [10, 17]: suppressed
Dgat 2 expression in WAT [10, 17]: suppressed
Hsl expression in WAT [10, 17]: suppressed
Mgat circadian expression in WAT [10, 17]: disturbed
Plin1 expression in WAT [10, 17]: suppressed
plasma total cholesterol [3]: reduce the levels
plasma triglycerides [3]: reduce the levels
Serpine1 expression in liver [11]: dose-dependent suppression
circadian pattern of Rev-erbα expression in hypothalamus ([12]; D:D conditions): completely suppressed
Bmal1 expression in hypothalamus [12, 18]: left shift in the phase
Cry2 expression in hypothalamus [12, 18]: suppressed
Per2 expression amplitude in hypothalamus [12, 18]: enhanced
circadian pattern of expression of Npas2 in hypothalamus [12, 18]: completely eliminated
pattern of expression of Clock in hypothalamus [12, 18]: enhanced amplitude of the oscillation
circadian pattern of Rev-erbα expression in hypothalamus ([12]; L:D conditions): no effect
delay in the onset of locomotor activity [4]: 1 to 3 h
locomotor activity during the subject dark phase [5]: loss of the subsequent active period
increase in nocturnal food consumption [13, 19]: 10%
increase in oxygen consumption (VO2) [13, 19]: 5%
rate of food intake [13, 19]: no effect
respiratory exchange ratio [13, 19]: no change
total daily food intake [13, 19]: no effect
decrease in movement ([13]; C57Bl6 mice, 100mg/kg i.p. b.i.d., 10 days, x-axis beam breaks): 15%
fat mass (DEXA) vs. vehicle ([13]; after 10-day CLAMS experiment): decrease in fat mass
Cpt1b expression in skeletal muscle [14]: elevated
Hk1 expression in skeletal muscle [14]: increase
Pkm2 expression in skeletal muscle [14]: increase
Pppargc1b expression in skeletal muscle [14]: elevated
Ucp3 expression in skeletal muscle [14]: elevated

activity in GAL4-REV-ERBα and GAL4-REV-ERBβ cotransfection assays [15]: limited activity
SMILES: CC(C)(C)OC(=O)CN(Cc1ccc(Cl)cc1)Cc1ccc([N+](=O)[O-])s1 [GSK4112]
plasma exposure [16]: no plasma exposure
